Bioassay records deposited in PubChem by several laboratories.
GRIN3A LBD mod: modulators (binders) of human NR3A ligand-binding domain | NR3A LBD differential scanning fluorimetry, Tm shift; 0% = protein alone, 100% = glycine-bound protein | Tm shift relative to glycine control, % at 25 µM | 2.5% of 340,000 active;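 active = melting temperature shift of at least 10% of the positive control shift, at one fixed dose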
NS3 helicase inh: inhibitors of Hepatitis C virus NS3 helicase; NS3 helicase DNA unwinding, Cy5 molecular beacon fluorescence; inhibition, % at 10.9 µM; 0.56% of 290,000 active;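 active = inhibition above the mean of all tested compounds plus 3 SD, set per campaign, cut at about 35% in these data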;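 note: 0% = DMSO wells and 100% = thioflavine S control wells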
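Assay system – hepatitis C virus NS3 helicase domain fragment enzyme · Buffer or medium – MOPS pH 6.5, MgCl2, DTT, Tween20, BSA · Reagent – Cy5/quencher beacon DNA duplex and ATP to start · Compound – single 10.9 µM dose · Timing – 1 h at 25 °C · Technique – Cy5 beacon fluorescence read at start and 1 h · Measure – % inhibition of unwinding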
EBNA-1 inhibitor: blocks EBNA-1 binding to DNA; inhibition, % at 14.8 µM; AID 1950; EBNA-1 DNA binding, fluorescence polarization; 0.34% of 300,000 active; in the data active = inhibition above about 28%
ZTA DNA inh: counter-screen for EBNA-1 inhibitors: inhibitors of Epstein-Barr virus ZTA. ZTA-DNA binding, fluorescence polarization. inhibition, % at 11 µM. AID 2234. 0.15% of 320,000 active. P03206; in the data active = inhibition above about 33%
Target sequence (P03206 whole entry, looked up): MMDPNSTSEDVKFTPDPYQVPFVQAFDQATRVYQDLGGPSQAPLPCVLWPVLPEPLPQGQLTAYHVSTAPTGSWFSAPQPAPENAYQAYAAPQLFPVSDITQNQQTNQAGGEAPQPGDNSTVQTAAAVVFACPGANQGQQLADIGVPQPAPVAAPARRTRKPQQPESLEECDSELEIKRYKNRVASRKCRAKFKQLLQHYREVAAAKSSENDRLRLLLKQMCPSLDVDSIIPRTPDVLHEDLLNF
FID counter: displaces DNA intercalator in HCV helicase counter-screen | DNA fluorescent intercalator displacement, fluorescence | 0.17% of 290,000 active | inhibition, % at 7.9 µM; in the data active = inhibition above about 37%;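 note: 0% = vehicle and 100% = reference compound; higher means more ethidium bromide displaced from hairpin DNA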
FGF22 binding-1: shifts melting point of recombinant human FGF22 | recombinant FGF22 thermal shift, SYPRO orange fluorescence; percent of sucrose octasulfate shift, DMSO zero | AID 651658 | 1.5% of 340,000 active | Q9HCT0 | activity (Tm shift, normalised), % at 9.99 µM;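 active = mean Tm shift, scaled 0 neutral to 100 positive control, at about 1.3% or above, every replicate too, limit read from the data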
Target sequence (Q9HCT0 whole entry, looked up): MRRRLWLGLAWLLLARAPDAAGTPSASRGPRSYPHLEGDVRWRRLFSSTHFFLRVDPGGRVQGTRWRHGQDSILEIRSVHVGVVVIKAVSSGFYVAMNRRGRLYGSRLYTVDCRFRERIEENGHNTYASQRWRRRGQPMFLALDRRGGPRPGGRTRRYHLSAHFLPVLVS
FGF22 binding-2: binds human FGF22 shifting its melting temperature. thermal shift activity, °C (ΔTm) at 38 µM. recombinant FGF22 thermal shift, SYPRO orange fluorescence. 2% of 1,000 active. AID 720646. shares compounds with FGF22 binding-1;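 active = fitted rise in melting shift crosses a set limit at or below the top valid dose tested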
TSA no protein: shows thermal shift signal without protein, FGF22 counter-screen; AID 743019; AC50, µM (top dose mostly 38 µM); 2% of 1,000 active; compound-only SYPRO orange thermal shift counter-screen, no protein; shares compounds with FGF22 binding-1;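 active = rising signal whose fitted curve reaches the 0.54 level within the top valid dose, showing a melting point, actives reach about 13 µM in these data; inactive = the rest, including activity in the opposite direction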; note: value is where the raw curve crosses a fixed level and not half-maximal
Active calls of the source: *; i = inactive; nt = no result given; [ ] = another dose, or the depositor's remark. A selection: hits, their analogues and other compounds. The true share with any hit is near 3.6%.

SMILES	GRIN3A LBD mod	NS3 helicase inh	EBNA-1 inhibitor	ZTA DNA inh	FID counter	FGF22 binding-1	FGF22 binding-2	TSA no protein
COc1cc2c(cc1OC)-c1cc(Nc3cccc(F)c3)nc(=O)n1CC2	-1.6	2.8	nt	nt	-27.2	-0.1	nt	nt
O=C(COc1ccc2c(c1)oc(=O)c1ccccc12)NC(Cc1ccc(Cl)cc1)C(=O)O (configuration not stated)	-1.9	-13.3	-12.1	0.3	1.5	1.6*	0.008	i
Nc1ccccc1N=Nc1ccccc1N	23.1*	9.6	-3.6	3.5	-2.0	2.5*	0.146	i
COC(=O)NC(=S)Nc1ccc(Oc2ccc(Cl)cc2)c(Cl)c1	-3.8	0.3	-5.0	7.8	-0.9	nt	nt	nt
C/C=C/c1ccc2c(c1)O[C@H](CN(C)C(=O)Nc1cc(F)ccc1F)[C@H](C)CN([C@H](C)CO)S2(=O)=O	nt	nt	nt	nt	nt	1.2*	0.026[42 µM]	i
Cc1cc(C)nc(/N=c2/ssnc2Cl)c1	1.2	15.4	-5.4	-2.3	2.1	nt	nt	nt
CCc1ccc(NC(=O)c2cccc(NC3=NC4CS(=O)(=O)CC4S3)c2)cc1 (configuration not stated)	-6.7	-2.1	-3.6	12.7	-16.1	-0.2	nt	nt
CC(C)C#Cc1cnc2c(c1)C(=O)N([C@@H](C)CO)C[C@H](C)[C@H](CN(C)Cc1cncnc1)O2	nt	nt	nt	nt	nt	-0.1	nt	nt
O=C(C[C@@H]1CC[C@@H]2[C@H](COC[C@@H](O)CN2C(=O)Nc2cccc(Cl)c2)O1)NCC1CCCCC1	nt	nt	nt	nt	nt	13.8*	0.033	i
Cc1ccc2[nH]c(C(=O)N/N=C/c3ccccc3C(=O)O)c(-c3ccccc3)c2c1	0.0	8.4	-22.9	6.7	-19.6	0.1	nt	nt
C[C@@H]1CCCCO[C@H](CN(C)C(=O)Cc2ccccc2)[C@H](C)CN([C@H](C)CO)C(=O)c2cc(NC(=O)c3ccncc3)ccc2O1	nt	nt	nt	nt	nt	-0.7	nt	nt
O=C(Nc1ccccc1)N[C@H]1CC[C@@H](CCn2cc(C3(O)CCCC3)nn2)O[C@@H]1CO	nt	nt	nt	nt	nt	0.0	nt	nt
COc1ccccc1OCC(O)Cn1nc(C)cc1C (configuration not stated)	0.0	-4.4	5.0	0.5	-9.8	nt	nt	nt
C[C@@H]1CN([C@@H](C)CO)C(=O)c2cccc(NC(=O)c3ccncc3)c2O[C@@H]1CN(C)S(=O)(=O)c1ccc(F)cc1	nt	nt	nt	nt	nt	0.1	nt	nt
S=C(Nc1ccc(Cl)cc1)Nc1ccc2cn[nH]c2c1	25.6*	4.0	-14.7	1.4	1.4	1.9*	0.258	i
O=[N+]([O-])c1ccc(/C=N/Nc2ccc3ccccc3c2)o1	21.2*	0.8	-4.9	-20.2	9.7	2.1*	-0.088	i
CC(=O)Nc1ccc(C(=O)N/N=C/c2cc(Br)cc(Br)c2O)cc1	19.4*	4.4	0.0	4.5	-0.2	2.8*	-0.18	i
CCN(CC)C(=O)CSc1nc2cc3c(cc2c(=O)n1CCCC(=O)NCc1ccc(OC)cc1)OCO3	-0.8	10.9	-11.5	-10.6	-1.8	-0.1	nt	nt
CC1(C(=O)NS(=O)(=O)Cc2cccc(Cl)c2)CCN1C(=O)C1(c2ccc(Cl)cc2)CCC1 (configuration not stated)	nt	nt	nt	nt	nt	1.5*	nt	i
CS(=O)(=O)c1cccc(C(=O)Nc2cccc(-c3nc4ccccc4[nH]3)c2)c1	8.8	3.5	-7.2	10.9	-13.7	-0.1	nt	nt
COCC(=O)N1CC2(C1)[C@H](c1ccc(-c3cccc(C)c3)cc1)[C@H](CO)N2C(=O)C1CC1	nt	nt	nt	nt	nt	1.5*	0.062[42 µM]	i
O=C(C[C@@H]1CC[C@H]2[C@@H](COC[C@@H](O)CN2S(=O)(=O)c2ccc(F)cc2)O1)NCC1CC1	nt	nt	nt	nt	nt	-0.2	nt	nt
NS(=O)(=O)c1ccc(NC(=O)Nc2cccc(Cl)c2)cc1	33.1*	0.0	2.7	2.2	12.7	2.2*	-0.043	i
Cc1nc(-c2cccc(NC(=O)c3ccc(Br)o3)c2)cs1	5.4	-1.1	nt	nt	-29.3	-0.2	nt	nt
Cc1ccc2c(c1)c(CC(=O)Nc1ccc(C)c(F)c1)c(C(=O)O)n2C	-14.2	-8.4	8.8	5.6	-19.3	1.6*	0.162	i
CCS(=O)(=O)NCCNc1ccc([N+](=O)[O-])cc1	-2.0	0.4	-4.2	-10.1	1.3	1.5*	-0.069	i
